In ChEMBL document CHEMBL1932934, “Cyclosulfamide-based derivatives as inhibitors of noroviruses” (Eur J Med Chem, 2012):

Legend:
Norovirus = test: Antiviral activity against Norovirus infected in human HG23 cells assessed as inhibition of viral replication after 24 hrs by quantitative RT-PCR analysis; format: functional; conditions: HG23, 24 h, read-out: ED50 (the source's name)
[1] = Cytotoxicity against human HG23 cells after 48 hrs; format: cell-based; conditions: read-out: TD50
How it was run: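 Cytotoxicity in Norwalk virus replicon-harboring HG23 cells exposed to compound for 48 hr, measured with a commercial cell cytotoxicity assay kit. The median toxic dose (TD50) was calculated from the readout.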

[2] = Therapeutic index, ratio of TD50 for human HG23 cells to ED50 for Norovirus infected in human HG23 cells; format: cell-based; conditions: read-out: Ratio TD50/ED50
How it was run: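 Index computed as TD50 divided by ED50, both in NV replicon-harboring HG23 cells. TD50 came from a cytotoxicity assay kit after 48 hr of treatment.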

SMILES	EC50 (Norovirus) [µM]	CC50 at 48 h [1] [µM]	selectivity ratio [2]
O=S1(=O)N(CCN2CCCCC2)CCN1Cc1cccc(Oc2ccccc2)c1	4.7	12.3	
O=S1(=O)N(CCN2CCN(Cc3cccc(Oc4ccccc4)c3)S2(=O)=O)CCN1Cc1cccc(Oc2ccccc2)c1	1.5	8.5	
O=S1(=O)N(CCN2CCN(CCN3CCN(Cc4cccc(Oc5ccccc5)c4)S3(=O)=O)CC2)CCN1Cc1cccc(Oc2ccccc2)c1	0.4	5.1	
O=S1(=O)N(CCN2CCN(Cc3ccccc3)CC2)CCN1Cc1cccc(Oc2ccccc2)c1	4.1	11.4	< 10
O=S1(=O)N(CCN2CCNCC2)CCN1Cc1cccc(Oc2ccccc2)c1	5.3	14.6	< 10
O=S1(=O)N(CCN2CCOCC2)CCN1Cc1cccc(Oc2ccccc2)c1	5.2	95.4	
COC(=O)C1CCN(CCN2CCN(Cc3cccc(Oc4ccccc4)c3)S2(=O)=O)CC1	5.5	180	
O=C(O)C1CCN(CCN2CCN(Cc3cccc(Oc4ccccc4)c3)S2(=O)=O)CC1	9.1	210	
CCOC(=O)N1CCN(CCN2CCN(Cc3cccc(Oc4ccccc4)c3)S2(=O)=O)CC1	5.8	13.5	< 10
O=C(c1ccc(Cl)cc1)N1CCN(CCN2CCN(Cc3cccc(Oc4ccccc4)c3)S2(=O)=O)CC1	7.4	35.3	< 10
O=C(c1ccc(F)cc1)N1CCN(CCN2CCN(Cc3cccc(Oc4ccccc4)c3)S2(=O)=O)CC1	9.7	80.8	< 10
O=C(c1cccc(Oc2ccccc2)c1)N1CCN(CCN2CCN(Cc3cccc(Oc4ccccc4)c3)S2(=O)=O)CC1	6.2	32.9	< 10
O=S(=O)(Cc1ccccc1)N1CCN(CCN2CCN(Cc3cccc(Oc4ccccc4)c3)S2(=O)=O)CC1	5.3	9.3	< 10
CS(=O)(=O)N1CCN(CCN2CCN(Cc3cccc(Oc4ccccc4)c3)S2(=O)=O)CC1	3.2	12.2	< 10
CCCCS(=O)(=O)N1CCN(CCN2CCN(Cc3cccc(Oc4ccccc4)c3)S2(=O)=O)CC1	3.4	11.1	< 10
COC(=O)C1CCN(C(=O)CN2CCN(Cc3cccc(Oc4ccccc4)c3)S2(=O)=O)CC1	4.2	156	39
O=C(O)C1CCN(C(=O)CN2CCN(Cc3cccc(Oc4ccccc4)c3)S2(=O)=O)CC1	> 10	80.5	
CCN1CCN(C(=O)CN2CCN(Cc3cccc(Oc4ccccc4)c3)S2(=O)=O)CC1	5.5	120	24
